Measurements from different studies.
Lines come from different studies, so protocols differ.
Target: Dual specificity tyrosine-phosphorylation-regulated kinase 2 (DYRK2, Homo sapiens, UniProt Q92630)
Read-out: enzyme activity
Mode: inhibitor
Residues used in one study (Q92630 1-601): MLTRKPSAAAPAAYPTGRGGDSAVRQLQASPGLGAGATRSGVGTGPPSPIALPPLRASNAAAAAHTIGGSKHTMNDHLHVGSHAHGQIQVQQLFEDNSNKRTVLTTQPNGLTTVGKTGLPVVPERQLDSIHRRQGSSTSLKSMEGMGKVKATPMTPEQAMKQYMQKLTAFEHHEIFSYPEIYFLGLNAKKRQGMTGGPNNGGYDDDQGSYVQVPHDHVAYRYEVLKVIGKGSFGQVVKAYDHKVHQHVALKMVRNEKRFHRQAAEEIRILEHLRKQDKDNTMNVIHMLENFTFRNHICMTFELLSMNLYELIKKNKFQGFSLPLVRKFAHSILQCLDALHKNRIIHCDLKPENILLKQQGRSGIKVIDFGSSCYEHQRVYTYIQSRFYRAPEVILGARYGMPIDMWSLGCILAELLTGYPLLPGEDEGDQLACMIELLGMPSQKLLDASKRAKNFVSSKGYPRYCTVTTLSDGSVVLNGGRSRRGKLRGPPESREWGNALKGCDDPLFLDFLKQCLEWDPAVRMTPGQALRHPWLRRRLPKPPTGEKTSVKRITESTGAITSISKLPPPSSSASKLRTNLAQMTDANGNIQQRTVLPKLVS

CC(C)(O)[C@H]1CC[C@H](Nc2ccc3ncc(-c4cccc(C(F)(F)F)c4)n3n2)CC1
remaining activity (1 µM): 59.7%

CCN(CC)c1ccc(C2=NNC(=O)CC2C)cc1[N+](=O)[O-] (stereo not drawn)
remaining activity (10 µM): 100%

COc1cc(Nc2cnc(C#N)c(O[C@H](C)CN(C)C)n2)ncc1-c1cnn(C)c1
remaining activity (radiometric; 10 µM): 100%

COc1cccc(CCNc2nc3cc(C(=O)O)ccc3c3cnccc23)c1
remaining activity (radiometric; 1 µM): 19%

FC(F)c1nc2ccccc2n1-c1nc(N2CCOCC2)nc(N2CCOCC2)n1
remaining activity (10 µM): 93%

CC(C)(C)C(=O)c1sc(NC2CCCCC2)nc1N
remaining activity (10 µM): 90%

N#Cc1cccc(Nc2nc3cc(C(=O)O)ccc3c3cnccc23)c1
remaining activity (radiometric; 1 µM): 11%

O=C(Nc1cnn(-c2csc(C(=O)NC3COC3)c2)c1)Nc1c(F)cccc1Cl
remaining activity (5 µM): 93.6%

O=C(O)c1ccc2c(c1)nc(NCCc1cccc(F)c1)c1ccncc12
remaining activity (radiometric; 1 µM): 17%

CC(C)(C)c1nc2c(s1)c1nc(N)ncc1c1ccc(NS(=O)(=O)c3c(F)cccc3F)c(F)c12
remaining activity (radiometric; 1 µM): 94%

O=C(O)c1ccc2c(c1)nc(NCCc1ccccc1)c1ccncc12
remaining activity (radiometric; 1 µM): 9%

Nc1nc(NC2CCCCC2)sc1C(=O)c1ccccc1
remaining activity (10 µM): 39%
